# Measles CPE: compounds protecting cells from measles virus cytopathic effect, primary screen, measles RdRp inhibitor project, single point, MLSMR library, absorbance. Measles virus-infected cells, CPE protection. protection (pct of control), % at 4 µM. actives 1.5% (n = 140,000); in the data active = protection mostly above about 24%, no sharp cut-off; inactive = mostly below about 26%
# Yeast lifespan up: compounds extending yeast replicative lifespan, primary screen, S. cerevisiae, OD615; S. cerevisiae growth with nicotinamide; deaD strain in restrictive glucose medium; actives 0.68% (n = 130,000); inhibition of the nicotinamide effect, % at 10 µM;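 active = inhibition above a set limit, placed 3 SD over the median of all compounds, cut at about 26% in these data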;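 also: 0% = nicotinamide-treated wells and 100% = cells grown without nicotinamide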
#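 Assay system: engineered S. cerevisiae DeaD replicative-lifespan strain, galactose-grown log-phase cells; medium: restrictive CSMM-D dextrose medium; also added: nicotinamide, 1.5 mM, co-present with compound; schedule: 48 h compound exposure at 30 °C, humidified; detection: absorbance at 615 nm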
# BB579 growth dn: growth inhibitors of yeast BB579 in restrictive medium, primary screen, yeast lifespan-shortening project, S. cerevisiae | OD615, 48 h | actives 0.51% (n = 140,000) | AID 804, 2007 | inhibition, % at 10 µM;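 active = inhibition above a set limit, 3 SD over the mean compound inhibition, cut at about 44% in these data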
#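 Material: Saccharomyces cerevisiae DeaD strain BB579, replicative lifespan model yeast; buffer or medium: CSMM-D restrictive synthetic medium containing dextrose (glucose); compound: 10 µM single dose, DMSO 0.25%; timing: 48 h compound exposure at 30 °C after 4 h preincubation; signal: turbidity as optical density at 615 nm; benchmarks: positive control amphotericin B 10 µg/mL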
# RAM inhibit: inhibitors of the yeast RAM network, primary screen, dse1pr::URA3 reporter, 5-FOA selection | S. cerevisiae dse1pr::URA3 reporter, 5-FOA growth OD615, 2 d; analog-sensitive cbk1-as2 kinase mutant strain | inhibition, % at 50 µM | actives 1.8% (n = 190,000) | AID 868, 2007;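 active = inhibition above a set limit, 3 SD over mean compound inhibition, cut at about 8.4% in these data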;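 also: 0% = DMSO-only wells with no growth and 100% = 10 µM 1-NA-PP1 full growth; inhibition rescues growth on 5-FOA so higher OD means more RAM inhibition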
# Starred values were filed as active, the others as inactive; · = no result shown. A selection: hits, their analogues and other compounds. The true share with any hit is near 3.6%.
SMILES,Measles CPE,Yeast lifespan up,BB579 growth dn,RAM inhibit
S=C(Nc1ccccc1)Nc1nc2ccccc2n1CCOc1ccccc1,26*,-9,14,4
COc1ccc(-n2nnnc2-c2cnc3cc4c(cc3c2C)OCO4)cc1,53*,-22,4,-1
NC(=O)Cc1ccc(Nc2nnc(-c3ccccc3)c3ccccc23)cc1,11,-4,-26,-1
COc1cc(/C=N/NC(=O)CSc2nc3ccccc3n2C)cc(OC)c1OC,10,3,-40,2
CCc1ccc(/C=C/C(=O)c2cc(Br)ccc(=O)c2O)cc1,10,-10,89*,5
CCOC(=O)C(C)(C)N(Cc1ccc(C)cc1)S(=O)(=O)c1ccc(Cl)c([N+](=O)[O-])c1,9,-3,-25,9.8*
CCN(CC)S(=O)(=O)c1cccc(NC(=O)C(=O)c2c(-c3ccccc3)cc3ccccn23)c1,9,9,-85,9.9*
Nc1ncnc2c1ncn2[C@@H]1O[C@H](CO)[C@@H](O)[C@H]1O,45*,5,-44,2
O=C(Nc1ccc(Cl)cc1)OCc1cc(-c2ccccc2Cl)on1,5,-11,-45,7
O=c1cnnc(N/N=C/C2CC=CCC2)[nH]1 (configuration not stated),·,·,·,1
COc1ccc(CCNC(=O)c2cc(-c3cc(Cl)cc(Cl)c3)oc2C)cc1,18,4,-76,8
CCOC(=O)CSc1nc(N)c(C#N)c(-c2cccs2)c1C#N,9,-11,-24,5
CC(NC(=O)CCCN1C(=O)c2ccccc2C1=O)c1ccc2c(c1)CCCC2 (configuration not stated),2,5,-21,2
O=[N+]([O-])c1ccc(COc2cccc(CNc3ccc(F)cc3)c2)cc1,8,0,-27,9.9*
Cc1cc([N+](=O)[O-])ccc1N=Nc1c(N)[nH]n(-c2ccccc2)c1=O,·,·,·,8.6*
CCOC(=O)CSc1ccc(S(=O)(=O)N2CCCCC2)cc1[N+](=O)[O-],6,8,-51,8.7*
NS(=O)(=O)c1ccc(NS(=O)(=O)c2ccc(NC(=S)Nc3ccccc3)cc2)cc1,·,0,-6,0
Cc1ccc(NC2=C(Cl)C(=O)OC2OC(=O)c2ccc(C)cc2)cc1 (configuration not stated),·,·,·,9.9*
CCCc1nc2ccccc2c(=O)n1CC(=O)c1ccccc1,·,·,·,3
CC1SC2(NC1=O)C1CC3CC(C1)CC2C3 (configuration not stated),·,·,·,2
CCOC(=O)c1cc(-c2ccc(Cl)cc2)nc2c1c(C)nn2CCC#N,6,-8,-5,6
CCCCCC(=O)NC(Nc1ccc(S(N)(=O)=O)cc1)C(Cl)(Cl)Cl (configuration not stated),3,0,-29,0
CC(C)(C)c1ccc(OCCCC(=O)Nc2ccc(S(N)(=O)=O)cc2)cc1,·,·,·,2
Cc1ccc(OCC(=O)Nc2ccc(S(=O)(=O)Nc3onc(C)c3C)cc2)cc1,13,-8,-49,10*
O=C(O)CC1SC(=Nc2ccccc2)N(c2ccccc2)C1=O (configuration not stated),51*,-8,2,1
SMILES,Measles CPE,Yeast lifespan up,BB579 growth dn,RAM inhibit
CCOc1ccc(NC(=O)CSc2nnc(-c3ccccn3)n2C)cc1,55*,-29,2,4
CCN(Cc1ccccc1)C(=O)COC(=O)Cn1cnc2ccccc21,·,·,·,2
CCCCC(=O)Nc1nc2ccc(C(=O)OC)cc2s1,·,·,·,4
CN(C)c1ccc(N=C/C=C2/N(C)c3ccccc3C2(C)C)cc1,12,-1,-1,1
CCOC(=O)Cn1c(S(=O)(=O)Cc2cccc(F)c2)nc(-c2ccccc2)c1-c1ccccc1,31*,0,-32,5
COc1cc2c(=O)n(-c3ccc(C)cc3)c(=O)n(CC(=O)c3ccc4c(c3)OCO4)c2cc1OC,8,-1,-53,9.1*
COC(=O)Cn1c2ccc(F)cc2c2nc(C)sc21,18,-15,-26,0
CCOC(=O)N/N=C(/C)c1ccc([N+](=O)[O-])o1,83*,-7,-15,0
CCC(=O)Nc1ccccc1C(=O)OC(c1ccccc1)c1ccccc1,9,-6,-4,4
COc1ccc(Cl)cc1C(=O)N(Cc1nc(-c2cccc(C)c2)no1)C(C)C,6,-3,10,4
O=C(NNC(=O)c1ccncc1)NC1CCCCC1,·,·,·,0
Cc1c(Cl)c(C(=O)N2CCCC2)nn1C,9,7,-45,1
O=C(Oc1coc(CSc2ncccn2)cc1=O)c1ccccc1[N+](=O)[O-],·,·,·,2

# Screening data from PubChem.
